According to ChEMBL document CHEMBL1153847, “Synthesis and in vitro cytotoxic evaluation of novel 3,4,5-trimethoxyphenyl substituted beta-carboline derivatives” (Eur J Med Chem, 2009):

Legend:
Assay type in all cases: functional, cell-based
[1] = tested on: HeLa; assay: Cytotoxicity against human HeLa cells by MTT assay
Summary of the method: (§1)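 Cells grown in RPMI-1640 with 10% (v/v) fetal calf serum, penicillin and streptomycin, at 37 °C in humidified 5% CO2. Compounds dissolved as DMSO stocks, with final DMSO in the medium at 2% (v/v) or lower. Run in 96-well microtitre cultures with MTT staining, following a published procedure with slight modification.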

[2] = tested on: BGC-823; assay: Cytotoxicity against human BGC823 cells by MTT assay; summary of the method: as §1
[3] = tested on: HepG2; assay: Cytotoxicity against human HepG2 cells by MTT assay; summary of the method: as §1
[4] = tested on: Bel-7402; assay: Cytotoxicity against human Bel7402 cells by MTT assay; summary of the method: as §1
[5] = tested on: MCF7; assay: Cytotoxicity against human MCF7 cells by MTT assay; summary of the method: as §1

Row | Compound | IC50 [1] | IC50 [2] | IC50 [3] | IC50 [4] | IC50 [5]
1 | CCCCn1c2ccccc2c2cc(C(=O)NCCO)nc(-c3cc(OC)c(OC)c(OC)c3)c21 | > 100 µM | 37.2 µM | 87.4 µM | > 100 µM | 31.6 µM
2 | COc1ccc2c(c1)[nH]c1c(C)nccc12 [HARMINE] | 60 µM | 68 µM | 46 µM | 54 µM | 72 µM
3 | CCCCn1c2ccccc2c2cc(C(=O)OCC)nc(-c3cc(OC)c(OC)c(OC)c3)c21 | > 100 µM | 27.3 µM | > 100 µM | > 100 µM | 43.6 µM
4 | COc1cc(-c2nccc3c4ccccc4n(C)c23)cc(OC)c1OC | 71.8 µM | 43.2 µM | 86.8 µM | 91.1 µM | 74.2 µM
5 | CCn1c2ccccc2c2cc(C(=O)NCCO)nc(-c3cc(OC)c(OC)c(OC)c3)c21 | > 100 µM | 74.7 µM | > 100 µM | > 100 µM | 53.8 µM
6 | COc1cc(-c2nc(C(=O)NCCO)cc3c4ccccc4n(C)c23)cc(OC)c1OC | > 100 µM | 90.9 µM | > 100 µM | > 100 µM | 95.5 µM
7 | COc1cc(-c2nc(C=O)cc3c4ccccc4n(C)c23)cc(OC)c1OC | > 100 µM | > 100 µM | > 100 µM | > 100 µM | > 100 µM
8 | CCCCn1c2ccccc2c2cc(C(=O)O)nc(-c3cc(OC)c(OC)c(OC)c3)c21 | > 100 µM | 51.1 µM | > 100 µM | > 100 µM | > 100 µM
9 | CCCCn1c2ccccc2c2ccnc(-c3cc(OC)c(OC)c(OC)c3)c21 | 44.2 µM | 27.5 µM | 51.9 µM | 42.5 µM | 51.8 µM
10 | COc1cc(-c2nc(C=O)cc3c4ccccc4n(CCCc4ccccc4)c23)cc(OC)c1OC | > 100 µM | > 100 µM | > 100 µM | > 100 µM | > 100 µM
11 | CCCCn1c2ccccc2c2cc(C=O)nc(-c3cc(OC)c(OC)c(OC)c3)c21 | > 100 µM | > 100 µM | > 100 µM | > 100 µM | > 100 µM
12 | COc1cc(-c2nc(CO)cc3c4ccccc4n(CCCc4ccccc4)c23)cc(OC)c1OC | > 100 µM | > 100 µM | > 100 µM | > 100 µM | > 100 µM
13 | CCn1c2ccccc2c2cc(C(=O)O)nc(-c3cc(OC)c(OC)c(OC)c3)c21 | > 100 µM | 66.5 µM | > 100 µM | 61.4 µM | > 100 µM
14 | CCOC(=O)c1cc2c([nH]c3ccccc32)c(-c2cc(OC)c(OC)c(OC)c2)n1 | > 100 µM | 96.6 µM | > 100 µM | > 100 µM | 92.3 µM
15 | CCCCn1c2ccccc2c2cc(CO)nc(-c3cc(OC)c(OC)c(OC)c3)c21 | > 100 µM | > 100 µM | > 100 µM | > 100 µM | > 100 µM
16 | COc1cc(-c2nccc3c2[nH]c2ccccc23)cc(OC)c1OC | 19.6 µM | 43.1 µM | 63.2 µM | 43.8 µM | 31.7 µM
17 | CCOC(=O)c1cc2c3ccccc3n(C)c2c(-c2cc(OC)c(OC)c(OC)c2)n1 | > 100 µM | 56.6 µM | > 100 µM | > 100 µM | > 100 µM
18 | CCn1c2ccccc2c2ccnc(-c3cc(OC)c(OC)c(OC)c3)c21 | 50.9 µM | 35.2 µM | > 100 µM | 43.9 µM | 72.7 µM
19 | CCOC(=O)c1cc2c3ccccc3n(CC)c2c(-c2cc(OC)c(OC)c(OC)c2)n1 | > 100 µM | 53.2 µM | > 100 µM | > 100 µM | > 100 µM
20 | CCn1c2ccccc2c2cc(CO)nc(-c3cc(OC)c(OC)c(OC)c3)c21 | > 100 µM | > 100 µM | > 100 µM | > 100 µM | > 100 µM
21 | COc1cc(-c2nc(CO)cc3c4ccccc4n(C)c23)cc(OC)c1OC | > 100 µM | > 100 µM | > 100 µM | > 100 µM | > 100 µM
22 | CCOC(=O)c1cc2c3ccccc3n(CCCc3ccccc3)c2c(-c2cc(OC)c(OC)c(OC)c2)n1 | > 100 µM | 95.4 µM | > 100 µM | > 100 µM | > 100 µM
23 | CCn1c2ccccc2c2cc(C=O)nc(-c3cc(OC)c(OC)c(OC)c3)c21 | > 100 µM | > 100 µM | > 100 µM | > 100 µM | > 100 µM
24 | COc1cc(-c2nc(C(=O)O)cc3c4ccccc4n(C)c23)cc(OC)c1OC | > 100 µM | 91.1 µM | > 100 µM | > 100 µM | > 100 µM
